In the library only some 3.4% were active in any assay of this set; here they are far more common.
MC4R ag barr – agonists of human melanocortin 4 receptor (MC4R) beta-arrestin. U2OS MC4R beta-arrestin complementation, luminescence; percent of melanotan II response, DMSO zero. activation, % at 8.9 µM. 360,000 tested, 0.98% active. AID 540308;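 active = activation above a per-plate cutoff, the mean activation of sample wells on that plate plus 3 SD, cut at about 8% in these data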
MC4R antagonist – human MC4R antagonism in cAMP assay; P32245; MC4R-expressing cells, MTII-stimulated cAMP, LANCE TR-FRET; inhibition, % at 6.5 µM; 360,000 tested, 0.48% active; AID 540295;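 active = inhibition above its plate's cutoff, the mean of tested wells on that plate plus 3 SD, cut at about 29% in these data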;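 note: 0% = Melanotan II alone and 100% = Melanotan II plus saturating MCL0020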
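System: U2OS cells stably expressing human melanocortin 4 receptor (MC4R). Reagent: Melanotan II challenge after compound preincubation. Doses: 6.5 µM. Times: 30-min compound, 1-h challenge, 1-h detection, room temperature. Measured by: TR-FRET with Eu-cAMP and labeled anti-cAMP, 671 nm. Replicates: singlicate.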
TMEM16A inh – inhibitors of mouse TMEM16A calcium-activated chloride channel. Q8BHY3. HEK293 TMEM16A/YFP iodide influx fluorescence, ionomycin. 310,000 tested, 1.2% active. normalized B-score (activity score, 25-100; higher = stronger inhibition) at 10 µM;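 active = ratio plate-corrected score three or more library SD toward inhibition, starting fluorescence score within five deviations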;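 note: score derived from kinetic fluorescence span divided by baseline fluorescence per well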
beta cell repl – induces beta-cell replication in MIN6 cells. MIN6 cells proliferation, ATPlite luminescence, 48 h; cells starved in 0.2% serum; 100% = growth in 10% serum. 330,000 tested, 0.29% active. AID 2380. proliferation, % at 10 µM;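 active = compounds whose signal lies at least 3.5 SD above the mean of all wells on their plate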;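 note: 0% = DMSO-treated cells in low-serum medium and 100% = 10% serum control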
m5-HT2A agonist – mouse HTR2A agonism via beta-arrestin recruitment. activation, % at 7.6 µM. AID 624169. CHO-K1 mHTR2A beta-arrestin complementation, luminescence; percent of 30 µM serotonin response. P35363. 360,000 tested, 0.66% active;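 active = activation above a run cutoff, the mean activation of all tested compounds plus 3 SD, cut at about 14% in these data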;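 note: 0% = plate median of compound wells and 100% = 30 µM serotonin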
Target sequence (P35363 whole entry, looked up): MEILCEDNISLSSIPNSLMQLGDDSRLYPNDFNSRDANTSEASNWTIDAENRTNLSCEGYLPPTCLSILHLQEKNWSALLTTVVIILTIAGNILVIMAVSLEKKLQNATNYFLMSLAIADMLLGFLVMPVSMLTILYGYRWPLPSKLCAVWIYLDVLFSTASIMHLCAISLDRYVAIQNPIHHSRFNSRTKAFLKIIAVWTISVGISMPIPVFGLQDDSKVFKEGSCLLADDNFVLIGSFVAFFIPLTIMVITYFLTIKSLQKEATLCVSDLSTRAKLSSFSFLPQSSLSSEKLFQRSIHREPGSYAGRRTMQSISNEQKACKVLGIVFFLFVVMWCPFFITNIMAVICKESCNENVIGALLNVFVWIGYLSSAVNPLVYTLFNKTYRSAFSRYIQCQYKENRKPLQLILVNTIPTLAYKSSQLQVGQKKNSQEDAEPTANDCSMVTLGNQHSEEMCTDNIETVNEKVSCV
ANO1 activ – activators or potentiators of mouse TMEM16A chloride channel. Q8BHY3. B-score at 10 µM. AID 623877. 340,000 tested, 0.3% active. HEK293 TMEM16A/YFP-H148Q/I152L, iodide quench fluorescence; active compounds read low;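 active = fluorescence-ratio B-score plate-corrected deviation score at least 3 library SD below zero, with starting fluorescence score within 5 deviations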;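 note: channel opened by trigger with iodide after compound preincubation; score built on the fluorescence ratio of max minus min over baseline; more negative score means more quench and so TMEM16A activation or potentiation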
Active calls of the source: *; i = inactive; nt = no result given.

SMILES | MC4R ag barr | MC4R antagonist | TMEM16A inh | beta cell repl | m5-HT2A agonist | ANO1 activ
Fc1ccc(NC(=S)NCc2cccnc2)cc1 | -1 | 8 | i | -2 | -3 | -7*
CS(=O)(=O)c1ccc(C(=O)OC2CCOC2=O)cc1[N+](=O)[O-] (stereo unspecified) | -3 | 32* | i | -6 | 4 | i
Cc1sc(NC(=O)c2cccc(N3C(=O)CCC3=O)c2)nc1-c1ccccc1 | -4 | 12 | i | -3 | -6 | i
Cc1nnc(SC(C)C(=O)Nc2ncc(Cl)cc2Cl)n1Cc1ccccc1 (stereo unspecified) | 1 | 3 | i | -4 | 6 | -20*
Cc1ccc(S(=O)(=O)NCC(=O)OCC(=O)N2N=C(c3ccc(Cl)cc3)CC2c2ccco2)cc1C (stereo unspecified) | 9.2* | 18 | i | 0 | 1 | i
COc1cccc(CNC(=O)c2cc3c(C)nc4ccccc4c3o2)c1 | 0 | 14 | i | -1 | 2 | i
COc1ccc(C(=O)Nc2nc3cc4c(cc3s2)OCCO4)c(OC)c1 | 5 | -2 | i | -5 | 6 | i
COc1ccc(CN2C(=O)c3ccccc3C2OC)cc1 (stereo unspecified) | -1 | 8 | i | -1 | 1 | i
C#CCOCCOCCOCCNc1nc(N2CCN(C(=O)CCCCCCCCCCNC(=O)[C@@H](CCSC)n3cc(CCO)nn3)CC2)nc(N2CCN(C(=O)CCCCCCCCCCNC(=O)[C@H](CCCN=C(N)N)n3cc(C[C@@H](C)CC)nn3)CC2)n1 | 0 | 60* | 100* | -7 | 0 | -26*
CCCNC(=O)c1ccc(CN2CCc3ccccc3C2)cc1 | 3 | 5 | i | -1 | -1 | i
COc1ccc(OC)c(C=Nc2ccccc2-c2nc3ccccc3[nH]2)c1 | 0 | 13 | i | 1 | -6 | i
O=C(Nc1ccsc1C(=O)NC1CCCCC1)c1ccc(F)cc1 | 12* | 15 | i | 2 | 2 | i
CN(C)S(=O)(=O)c1ccc(S(=O)(=O)N(Cc2ccco2)Cc2ccccc2Cl)cc1 | 0 | -5 | i | 1 | -3 | -19*
COC(=O)c1cccc(NC(=O)CSc2nnc(COc3ccccc3)n2C)c1 | 0 | 3 | i | -5 | -3 | i
CCc1cc(=O)oc2cc(C)cc(OC(C)C(=O)NCCCN3CCCC3=O)c12 (stereo unspecified) | -2 | 7 | i | -1 | 0 | i
Cc1cc(C)cc(N2C(=O)C=CC2=O)c1 | -3 | 33* | nt | nt | 1 | i
Cc1cc(S(=O)(=O)Nc2c(NC3CCCCC3)c3ccccc3oc2=O)ccc1F | 8.4* | 6 | i | -5 | 0 | i
Cc1ccccc1Oc1cc(-n2ncc(Cl)c(Cl)c2=O)ncn1 | -4 | 51* | i | nt | 0 | i
O=C(NCc1ccccc1)c1cc(C2COCCN2C(=O)C/C=C/c2ccccc2)on1 (stereo unspecified) | 0 | 10 | nt | nt | -2 | nt
OCC(O)C1OC(c2ccco2)OC(CO)C1O (stereo unspecified) | -1 | 1 | nt | nt | -1 | i
O=C(NCCN1CCN(c2ccccc2)CC1)C1CCCN(S(=O)(=O)c2cnc[nH]2)C1 (stereo unspecified) | -1 | -2 | i | 4 | 30* | i
Cc1ccc(Cc2ccccc2C(=O)O)cc1 | 0 | -3 | nt | nt | 0 | i
CC(=O)Nc1cccc(NC(=O)CSc2nc(C3CC3)nc3ccccc23)c1 | -2 | 8 | i | -6 | 5 | i
CC(CC1C(C#N)=C(N)SC(N)=C1C#N)c1ccccc1 (stereo unspecified) | -2 | 0 | 100* | -4 | 8 | i
O=c1[nH]c(Cc2cccc(C(F)(F)F)c2)nc2ccccc12 | 9.0* | 5 | i | -2 | 2 | i
O=C(C1CCCC1)N1CCC(CO)(Cc2ccccc2Cl)CC1 | -1 | 6 | i | -1 | 4 | i
COc1cc(/C=C2\C(=N)N3N=C(C(C)C)SC3=NC2=O)ccc1OCCOc1ccc(NC(C)=O)cc1 | -1 | 4 | i | -6 | -2 | i
COc1ccc(Cc2nnc(NC(=O)CSc3ccc(C)cc3)s2)cc1 | 8 | 3 | i | 0 | 1 | i

Screening data from PubChem.
